Screening data deposited in PubChem by Johns Hopkins Ion Channel Center.
In the library only some 3.8% were active in any assay of this set; here they are far more common.
KCNQ1 act – potentiators or activators of KCNQ1 channel, primary screen, cell-based, thallium flux, high-throughput. Potassium voltage-gated channel subfamily KQT member 1 (Homo sapiens), P51787. B-score at 10 µM. 0.35% of 310,000 active. CHO-K1 KCNQ1, thallium flux FluxOR fluorescence; stronger effect = higher value;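 active = fluorescence ratio B-score, a plate-corrected score, at least three library SD, with initial intensity B-score within 5 SD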
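Assay system: CHO-K1 cells stably expressing KCNQ1. Medium: assay buffer for compound exposure, DMSO matched across wells. Timing: 37 °C overnight plating, 90-min dark dye load, 20-min compound pretreatment. Signal: kinetic FluxOR fluorescence, 10 s baseline plus 110 s post-stimulus.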
Kir21 inh – inhibitors of mouse Kir2.1 inward-rectifier potassium channel; 0.85% of 310,000 active; HEK293-Kir2.1, FluxOR thallium flux fluorescence; stronger effect = lower value; AID 1672, 2009; Inward rectifier potassium channel 2 (Mus musculus), P35561; B-score at 10 µM;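 active = fluorescence ratio B-score at or below minus 3 SD of library scores, with starting-brightness B-score within 2 SD, cut at about -4.2 in these data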;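 also: channel flux triggered by added potassium and thallium sulfate stimulus; B-score of peak minus minimum fluorescence over baseline after thallium stimulus; more negative B-score means stronger Kir2.1 block with less thallium influx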
Target sequence (P35561 whole entry, looked up): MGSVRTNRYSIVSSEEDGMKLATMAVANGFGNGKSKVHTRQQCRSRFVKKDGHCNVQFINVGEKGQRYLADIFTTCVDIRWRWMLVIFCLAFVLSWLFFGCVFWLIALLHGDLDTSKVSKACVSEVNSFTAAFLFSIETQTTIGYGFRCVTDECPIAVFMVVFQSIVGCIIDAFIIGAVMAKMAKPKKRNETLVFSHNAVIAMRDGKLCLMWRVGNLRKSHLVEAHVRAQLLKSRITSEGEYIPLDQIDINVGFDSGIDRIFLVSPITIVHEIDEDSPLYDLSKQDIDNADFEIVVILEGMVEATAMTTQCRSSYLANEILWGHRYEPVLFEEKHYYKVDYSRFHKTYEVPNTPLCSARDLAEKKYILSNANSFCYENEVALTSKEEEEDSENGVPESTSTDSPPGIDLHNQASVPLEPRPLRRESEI
KCNQ1 block – inhibitors of human KCNQ1 channel, primary screen, cell-based, thallium flux, high-throughput; 1.3% of 310,000 active; CHO-K1 KCNQ1, FluxOR thallium flux fluorescence; stronger effect = higher value; B-score at 10 µM; AID 2642, 2010;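 active = compounds whose thallium flux B-score, printed positive for inhibition, exceeds three library SD while starting fluorescence stays within three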;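 also: channel opened by potassium depolarization with thallium stimulus after 20 min compound exposure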
KCNK9 block – KCNK9 potassium channel inhibitors, primary screen, HEK293 cells, thallium flux; FluxOR thallium flux fluorescence; stronger effect = lower value; 1.2% of 310,000 active; Potassium channel subfamily K member 9 (Homo sapiens), Q9NPC2; B-score at 10 µM;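 active = ratio B-score over 3 SD below the library mean, with starting fluorescence within 5 SD of its mean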;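 also: negative B-score means less thallium flux so channel inhibition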
hERG rescue – hERG rescue from dofetilide block, primary screen, cell-based, CHO-hERG, FluxOR thallium flux, dofetilide IC70 | 0.51% of 310,000 active | activation (rescue from dofetilide block), less the hit threshold, % at 10 µM | AID 1511, 2009 | dofetilide IC70 present;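 active = activation above the mean of controls blocked by dofetilide plus 5 SD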;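 also: thallium influx through hERG after potassium depolarization seen as dye fluorescence rise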
KCNK3 block – human KCNK3 channel inhibitors, primary screen, CHO cells, FluxOR thallium flux, B-score; AID 602410, 2012; FluxOR fluorescence; stronger effect = lower value; B-score at 10 µM; 0.84% of 340,000 active;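 active = B-score under library mean minus 4 SD, starting fluorescence ratio at most library mean plus 5 SD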;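 also: more negative B-score means stronger inhibition of thallium flux through KCNK3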
KCNK9 block conf – KCNK9 potassium channel inhibitors, confirmation, HEK293 cells, thallium flux, duplicate | shares compounds with KCNK9 block | AID 492992, 2010 | 43% of 4,900 active | FluxOR thallium flux fluorescence | inhibition, % at 10 µM;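 active = thallium signal inhibited by more than 5 SD of the compound-free buffer control wells, on both duplicate plates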;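 also: 0% = assay buffer control wells without compound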
Kir2-1 spec – mouse Kir2.1 channel inhibition, confirmation, selectivity assay for KCNK9 modulator project, cell-based, HEK293, thallium flux; Kir2.1 cells, FluxOR thallium flux fluorescence; 4% of 4,900 active; inhibition, % at 10 µM; shares compounds with KCNK9 block;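 active = thallium signal drop more than 5 SD beyond the mean of the no-compound control wells, seen in both duplicate plates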;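 also: signal is fluorescence rise after thallium addition divided by baseline fluorescence; plate controls were assay buffer only for no effect and full block by chlorpromazine control for full effect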
HEK293 Tl ctr – thallium flux in non-induced HEK293 cells, confirmation, counter-screen for KCNK9 inhibitor project, cell-based, second counter screen, non-induced KCNK9-HEK293; FluxOR thallium flux; inhibition, % at 10 µM; AID 492997, 2010; shares compounds with KCNK9 block; 40% of 4,900 active;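 active = thallium signal drop beyond 5 SD of the untreated control mean, on both duplicate plates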;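 also: plate controls were buffer only IC0 wells for no effect and SID17386958 at its maximal inhibitory level for full effect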
The depositor's hits bear a star.

For Cc1cc(C)c2nc(Nc3nc(-c4ccccc4)cc(=O)[nH]3)nc(C)c2c1 the results were KCNQ1 act inactive, Kir21 inh 0.05, KCNQ1 block inactive, KCNK9 block inactive, hERG rescue -8.8 and KCNK3 block inactive.
COc1ccc(CCC(C)NCc2cc(OC)cc(OC)c2)cc1 (centres undefined) was read as KCNQ1 act inactive, Kir21 inh -3.93, KCNQ1 block inactive, KCNK9 block inactive, hERG rescue -2.2 and KCNK3 block inactive.
Screening CCC(=O)N(Cc1ccco1)c1nc(-c2ccc(OC)cc2)cs1 returned KCNQ1 act inactive, Kir21 inh 1.72, KCNQ1 block inactive, KCNK9 block inactive, hERG rescue -7.7 and KCNK3 block inactive.
`CCOC(=O)c1oc2c(CN3CCN(C)CC3)c(O)c(CC)cc2c(=O)c1-c1nc2ccccc2s1` gave KCNK3 block inactive.
Screening CC1CCN(S(=O)(=O)CCNC(=O)c2ccc3c(c2)OCO3)CC1 returned KCNQ1 act inactive, Kir21 inh -0.73, KCNQ1 block inactive, KCNK9 block inactive, hERG rescue -10.1 and KCNK3 block inactive.
Screening O=C(/C=C/c1ccccc1Cl)N(c1ccccn1)C1CCCCC1 returned KCNQ1 act inactive, Kir21 inh -0.14, KCNQ1 block inactive, KCNK9 block -12.2*, hERG rescue -7.1, KCNK3 block inactive, KCNK9 block conf 58.0%*, Kir2-1 spec inactive and HEK293 Tl ctr 32.0%*.
For O/N=C/Cc1[nH]c2ccccc2c1-c1ccccc1 the results were KCNQ1 act inactive, Kir21 inh 0.34, KCNQ1 block inactive, KCNK9 block -9.06*, hERG rescue -6.0, KCNK3 block inactive, KCNK9 block conf 47.0%*, Kir2-1 spec inactive and HEK293 Tl ctr inactive.
For Cc1ccc(NS(=O)(=O)c2cccc(C(=O)NCCc3c[nH]c4ccccc34)c2)c(C)c1 the results were KCNQ1 act inactive, Kir21 inh 1.07, KCNQ1 block inactive, KCNK9 block inactive, hERG rescue -16.8, KCNK3 block inactive, KCNK9 block conf inactive, Kir2-1 spec inactive and HEK293 Tl ctr 27.0%*.
For Cc1ccc(/C([O-])=C(/C(=S)NCc2ccco2)[n+]2ccccc2)cc1 the results were KCNQ1 act inactive, Kir21 inh 1.41, KCNQ1 block inactive, KCNK9 block inactive and hERG rescue -6.9.
Cc1cc(C)cc(C(=O)N2CC(C)SC2=Nc2cccc(S(=O)(=O)N(C)C)c2)c1 (centres undefined) was read as KCNQ1 act inactive, Kir21 inh -0.78, KCNQ1 block inactive, KCNK9 block -12.5*, hERG rescue -1.3, KCNK3 block inactive, KCNK9 block conf 63.5%*, Kir2-1 spec inactive and HEK293 Tl ctr 34.5%*.
C[C@H](CO)N1C[C@H](C)[C@@H](CN(C)Cc2ccccc2)Oc2c(NC(=O)Cc3ccccc3)cccc2C1=O was read as KCNK3 block inactive.
Screening Cc1ccc(F)c(NC(=O)/C(C#N)=C(\O)c2ccc(C(C)(C)C)cc2)c1 returned KCNQ1 act inactive, Kir21 inh 0.8, KCNQ1 block 7*, KCNK9 block inactive, hERG rescue -11.5, KCNK3 block inactive, KCNK9 block conf inactive, Kir2-1 spec inactive and HEK293 Tl ctr inactive.
Screening COc1cc2c(cc1OC)-c1nnc(-c3ccco3)n1C1(CCCC1)C2 returned KCNQ1 act inactive, Kir21 inh 1.18, KCNQ1 block inactive, KCNK9 block -12.6*, hERG rescue -8.4, KCNK3 block inactive, KCNK9 block conf 46.5%*, Kir2-1 spec inactive and HEK293 Tl ctr 28.5%*.
Screening COc1ccc(-c2noc(CN3CCN(c4ccccc4F)CC3)n2)cc1OC returned KCNQ1 act inactive, Kir21 inh 4.64, KCNQ1 block inactive, KCNK9 block inactive, hERG rescue -8.1, KCNK3 block inactive, KCNK9 block conf inactive, Kir2-1 spec inactive and HEK293 Tl ctr inactive.
Cc1cc(C)c(NC(=O)C2CCCO2)c(C)c1 (centres undefined) was read as KCNQ1 act inactive, Kir21 inh 0.09, KCNQ1 block inactive, KCNK9 block inactive, hERG rescue -13.3 and KCNK3 block inactive.
`CC(C)(C)NC(=O)CN(Cc1ccccc1)S(=O)(=O)c1ccccc1` gave KCNQ1 act inactive, Kir21 inh -1.17, KCNQ1 block inactive, KCNK9 block inactive, hERG rescue -11.9 and KCNK3 block inactive.
`CCOC(=O)C1(Cc2ccccc2C(F)(F)F)CCN(C2CCN(C(C)C)CC2)CC1` gave KCNQ1 act inactive, Kir21 inh -0.02, KCNQ1 block inactive, KCNK9 block inactive, hERG rescue -19.3 and KCNK3 block inactive.
COc1cccc(NC(=O)C(c2ccccc2)N2CCCCC2)c1 (centres undefined) was read as KCNQ1 act inactive, Kir21 inh -1.41, KCNQ1 block inactive, KCNK9 block inactive, hERG rescue -10.4 and KCNK3 block inactive.
Screening CC(=O)N(CCCCl)C(C#N)c1ccccc1 (centres undefined) returned KCNQ1 act inactive, Kir21 inh -1.58, KCNQ1 block inactive, KCNK9 block inactive, hERG rescue -5.5 and KCNK3 block inactive.
For COc1ccc(-c2cc(=O)oc3c(O)c(O)ccc23)cc1 the results were KCNQ1 act inactive, Kir21 inh 0.15, KCNQ1 block inactive, KCNK9 block inactive, hERG rescue -7.8 and KCNK3 block inactive.
